Measured values from ChEMBL document CHEMBL4610084, “Antibacterial and ATP Synthesis Modulating Compounds from Salvia tingitana” (2020).

Assays:
Assay type in all cases: functional
[1] = test system: Staphylococcus warneri; assay: Antibacterial activity against Methicillin-resistant Staphylococcus warneri MB74 after 24 hrs by microdilution assay; conditions: MB74, 24 h
Method in brief: (§1)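 Broth microdilution MIC, run as in an earlier cited report. Strains are clinical isolates identified by standard methods and MALDI-TOF; E. faecalis MB19 and MB51 are Ligurian seawater isolates. Highest concentration tested was 128 μg/mL. MICs are given in μg/mL and μM, with oxacillin and vancomycin as reference antibiotics.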

[2] = test system: Enterococcus casseliflavus; assay: Antibacterial activity against Vancomycin resistant Enterococcus casseliflavus MB159 after 24 hrs by microdilution assay; conditions: MB159, 24 h; method in brief: as §1
[3] = test system: Enterococcus faecium; assay: Antibacterial activity against Enterococcus faecium MB2 after 24 hrs by microdilution assay; conditions: MB2, 24 h
Method in brief: (§2)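 Broth microdilution MIC against clinical or seawater-isolated strains (identified by standard procedures and MALDI-TOF), with compound solutions and testing as in earlier work. MIC reported in μg/mL and μM.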

[4] = test system: Staphylococcus saprophyticus; assay: Antibacterial activity against Staphylococcus saprophyticus MB41 after 24 hrs by microdilution assay; conditions: MB41, 24 h; method in brief: as §2
[5] = test system: Enterococcus faecium; assay: Antibacterial activity against Enterococcus faecium MB3 after 24 hrs by microdilution assay; conditions: MB3, 24 h; method in brief: as §2
[6] = test system: Enterococcus faecalis; assay: Antibacterial activity against Enterococcus faecalis MB76 after 24 hrs by microdilution assay; conditions: MB76, 24 h; method in brief: as §1
[7] = test system: Enterococcus faecalis; assay: Antibacterial activity against Vancomycin resistant Enterococcus faecalis MB1 after 24 hrs by microdilution assay; conditions: MB1, 24 h; method in brief: as §1
[8] = test system: Enterococcus durans; assay: Antibacterial activity against Enterococcus durans MB113 after 24 hrs by microdilution assay; conditions: MB113, 24 h; method in brief: as §2
[9] = test system: Enterococcus avium; assay: Antibacterial activity against Enterococcus avium MB119 after 24 hrs by microdilution assay; conditions: MB119, 24 h; method in brief: as §2
[10] = test system: Enterococcus gallinarum; assay: Antibacterial activity against Vancomycin resistant Enterococcus gallinarum MB111 after 24 hrs by microdilution assay; conditions: MB111, 24 h; method in brief: as §1
[11] = test system: Staphylococcus aureus; assay: Antibacterial activity against Methicillin-resistant Staphylococcus aureus MB188 after 24 hrs by microdilution assay; conditions: MB188, 24 h; method in brief: as §1
[12] = test system: Staphylococcus epidermidis; assay: Antibacterial activity against Methicillin-resistant Staphylococcus epidermidis MB169 after 24 hrs by microdilution assay; conditions: MB169, 24 h; method in brief: as §1
[13] = test system: Enterococcus faecalis; assay: Antibacterial activity against Vancomycin resistant Enterococcus faecalis MB19 after 24 hrs by microdilution assay; conditions: MB19, 24 h; method in brief: as §1
[14] = test system: Staphylococcus simulans; assay: Antibacterial activity against Staphylococcus simulans MB94 after 24 hrs by microdilution assay; conditions: MB94, 24 h; method in brief: as §2
[15] = test system: Staphylococcus hominis; assay: Antibacterial activity against Methicillin-resistant Staphylococcus hominis MB124 after 24 hrs by microdilution assay; conditions: MB124, 24 h; method in brief: as §1
[16] = test system: Staphylococcus haemolyticus; assay: Antibacterial activity against Methicillin-resistant Staphylococcus haemolyticus MB115 after 24 hrs by microdilution assay; conditions: MB115, 24 h; method in brief: as §1
[17] = test system: Staphylococcus aureus; assay: Antibacterial activity against Methicillin-resistant Staphylococcus aureus MB18 after 24 hrs by microdilution assay; conditions: MB18, 24 h; method in brief: as §1
[18] = test system: Staphylococcus epidermidis; assay: Antibacterial activity against Methicillin-resistant Staphylococcus epidermidis MB165 after 24 hrs by microdilution assay; conditions: MB165, 24 h; method in brief: as §1
[19] = test system: Staphylococcus capitis; assay: Antibacterial activity against Methicillin-resistant Staphylococcus capitis MB71 after 24 hrs by microdilution assay; conditions: MB71, 24 h; method in brief: as §1
[20] = test system: Enterococcus faecium; assay: Antibacterial activity against Enterococcus faecium MB152 after 24 hrs by microdilution assay; conditions: MB152, 24 h; method in brief: as §2
[21] = test system: Enterococcus faecalis; assay: Antibacterial activity against Vancomycin resistant Enterococcus faecalis MB51 after 24 hrs by microdilution assay; conditions: MB51, 24 h; method in brief: as §1
[22] = test system: Staphylococcus lugdunensis; assay: Antibacterial activity against Staphylococcus lugdunensis MB96 after 24 hrs by microdilution assay; conditions: MB96, 24 h; method in brief: as §2

Compound | MIC [1] | MIC [2] | MIC [3] | MIC [4] | MIC [5] | MIC [6] | MIC [7] | MIC [8] | MIC [9] | MIC [10] | MIC [11] | MIC [12] | MIC [13] | MIC [14] | MIC [15] | MIC [16] | MIC [17] | MIC [18] | MIC [19] | MIC [20] | further results
COC1O[C@H]2C[C@@](C)(O)[C@H](CC/C(C)=C/[C@H](O)[C@H]3OC(=O)C=C3C)[C@@]3(C)CCC[C@]1(C)[C@H]23 (some centres not stated) | > 128 µg/mL | 286 µM | 286 µM | 286 µM | 143 µM | 143 µM | 143 µM | > 128 µg/mL | 143 µM | 143 µM | > 128 µg/mL | 286 µM | 286 µM | > 128 µg/mL | 286 µM | > 128 µg/mL | 286 µM | > 128 µg/mL | 286 µM | 286 µM | MIC [21]: 143 µM; MIC [22]: > 128 µg/mL
COc1ccc(-c2cc(=O)c3c(OC)c(OC)c(OC)cc3o2)cc1 | 390 µM | 390 µM | 390 µM | > 128 µg/mL | 195 µM | 390 µM | 195 µM | 195 µM | 390 µM | 195 µM | > 128 µg/mL | 390 µM | 195 µM | > 128 µg/mL | 390 µM | > 128 µg/mL | 390 µM | > 128 µg/mL | 390 µM | 195 µM | MIC [21]: 390 µM; MIC [22]: > 128 µg/mL
COc1cc2oc(-c3ccc(O)cc3)cc(=O)c2c(O)c1OC [CIRSIMARITIN] | > 128 µg/mL | 407 µM | 407 µM | > 128 µg/mL | 204 µM | 407 µM | 204 µM | 407 µM | 204 µM | 102 µM | > 128 µg/mL | > 128 µg/mL | 407 µM | > 128 µg/mL | > 128 µg/mL | > 128 µg/mL | > 128 µg/mL | > 128 µg/mL | 407 µM | 407 µM | MIC [21]: 407 µM; MIC [22]: 407 µM
CN[C@H](CC(C)C)C(=O)N[C@H]1C(=O)N[C@@H](CC(N)=O)C(=O)N[C@H]2C(=O)N[C@H]3C(=O)N[C@H](C(=O)N[C@H](C(=O)O)c4cc(O)cc(O)c4-c4cc3ccc4O)[C@H](O)c3ccc(c(Cl)c3)Oc3cc2cc(c3O[C@@H]2O[C@H](CO)[C@@H](O)[C@H](O)[C@H]2O[C@H]2C[C@](C)(N)[C@H](O)[C@H](C)O2)Oc2ccc(cc2Cl)[C@H]1O [VANCOMYCIN] |  | 2.76 µM | 1.38 µM |  | 88.3 µM | 88.3 µM | 22.1 µM | 0.69 µM | 0.69 µM | 11 µM |  |  | 22.1 µM |  |  |  |  |  |  | 177 µM | MIC [21]: 44.2 µM
COC1O[C@H]2C[C@@](C)(O)[C@H](CC/C(C)=C/CC3OC(=O)C=C3C)[C@@]3(C)CCC[C@]1(C)[C@H]23 (some centres not stated) | 148 µM | 148 µM | 296 µM | 296 µM | 296 µM | 296 µM | 296 µM | 296 µM | 296 µM | 296 µM | 296 µM | 148 µM | 148 µM | 296 µM | 148 µM | 296 µM | 296 µM | 148 µM | 74.1 µM | 148 µM | MIC [21]: 296 µM; MIC [22]: 296 µM
COC(=O)[C@]1(C)CCC[C@@]2(C)[C@H]1[C@@H](O)C[C@@](C)(O)[C@@H]2CC/C(C)=C/[C@H](O)[C@H]1OC(=O)C=C1C | 138 µM | 276 µM | 276 µM | > 128 µg/mL | 276 µM | 276 µM | 138 µM | 138 µM | 138 µM | 276 µM | > 128 µg/mL | > 128 µg/mL | 276 µM | > 128 µg/mL | 138 µM | 276 µM | 276 µM | 276 µM | 276 µM | 138 µM | MIC [21]: 138 µM; MIC [22]: > 128 µg/mL
CC1=CC(=O)O[C@@H]1C/C=C(\C)CC[C@@H]1[C@@]2(C)CCC[C@@](C)(CO)[C@@H]2[C@@H](O)C[C@@]1(C)O | > 128 µg/mL | > 128 µg/mL | > 128 µg/mL | > 128 µg/mL | > 128 µg/mL | > 128 µg/mL | > 128 µg/mL | > 128 µg/mL | > 128 µg/mL | > 128 µg/mL | > 128 µg/mL | > 128 µg/mL | > 128 µg/mL | > 128 µg/mL | > 128 µg/mL | > 128 µg/mL | > 128 µg/mL | > 128 µg/mL | > 128 µg/mL | > 128 µg/mL | MIC [21]: > 128 µg/mL; MIC [22]: > 128 µg/mL
COc1ccc(-c2cc(=O)c3c(OC)c(OC)c(OC)cc3o2)cc1OC [SINENSETIN] | 344 µM | 172 µM | 344 µM | > 128 µg/mL | 344 µM | 344 µM | 86 µM | 344 µM | 344 µM | 172 µM | 344 µM | 344 µM | 344 µM | > 128 µg/mL | 344 µM | > 128 µg/mL | > 128 µg/mL | > 128 µg/mL | 344 µM | 172 µM | MIC [21]: 172 µM; MIC [22]: > 128 µg/mL
COC(=O)[C@]1(C)CCC[C@]2(C)[C@H]3CCC(C)(/C=C/c4occc4C)O[C@]3(C)CC[C@H]21 (some centres not stated) | 309 µM | 309 µM | 309 µM | 309 µM | 309 µM | 309 µM | > 128 µg/mL | > 128 µg/mL | > 128 µg/mL | 309 µM | > 128 µg/mL | 155 µM | 309 µM | > 128 µg/mL | 309 µM | > 128 µg/mL | 309 µM | 309 µM | 155 µM | > 128 µg/mL | MIC [21]: 309 µM; MIC [22]: > 128 µg/mL
CC1=CC(=O)OC1C/C=C(\C)CC[C@@H]1[C@@]2(C)CCC[C@@](C)(CO)[C@@H]2CC[C@@]1(C)O (some centres not stated) | 317 µM | 158 µM | 317 µM | 317 µM | 317 µM | 158 µM | 317 µM | > 128 µg/mL | 158 µM | 158 µM | > 128 µg/mL | > 128 µg/mL | 79.2 µM | > 128 µg/mL | 317 µM | > 128 µg/mL | 317 µM | 317 µM | 317 µM | 158 µM | MIC [21]: 158 µM; MIC [22]: > 128 µg/mL
CC1=CC(=O)O[C@@H]1C/C=C(\C)CC[C@@H]1[C@@]2(C)CCC[C@@]3(C)C(O)O[C@@H](C[C@@]1(C)O)[C@H]23 (some centres not stated) | > 128 µg/mL | > 128 µg/mL | > 128 µg/mL | > 128 µg/mL | > 128 µg/mL | > 128 µg/mL | > 128 µg/mL | > 128 µg/mL | > 128 µg/mL | > 128 µg/mL | > 128 µg/mL | > 128 µg/mL | > 128 µg/mL | > 128 µg/mL | > 128 µg/mL | > 128 µg/mL | > 128 µg/mL | > 128 µg/mL | > 128 µg/mL | > 128 µg/mL | MIC [21]: > 128 µg/mL; MIC [22]: > 128 µg/mL
Cc1onc(-c2ccccc2)c1C(=O)N[C@@H]1C(=O)N2[C@@H]1SC(C)(C)[C@@H]2C(=O)O [OXACILLIN] | 319 µM |  |  | 2.49 µM |  |  |  |  |  |  | 1280 µM | 638 µM |  | 0.62 µM | 39.9 µM | 39.9 µM | 638 µM | 638 µM | 638 µM |  | MIC [22]: 1.25 µM
